{"source": "ChEMBL document CHEMBL1127591", "about": "“Novel prodrugs of alkylating agents derived from 2-fluoro- and 3-fluorobenzoic acids for antibody-directed enzyme prodrug therapy” (J Med Chem, 1994)", "key": {"LS174T [1]": {"system": "LS174T", "assay": "Compound was evaluated for its cytotoxicity without carboxypeptidase G2 in the colorectal cell line LS174T for 1 hour", "format": "functional, cell-based", "details": "Homo sapiens", "method_in_brief": "(§1)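 LS174T cells (2.5 × 10³/well) in DMEM + 10% FCS, 5% CO2, 37 °C. Exposed once for 1 h to six concentrations (1–800 μM), with or without CPG2 (6 units/mL final). Compounds and enzyme were freshly prepared. Cells washed three times, regrown 6 days, then fixed and stained. Viable-cell protein read by sulforhodamine B against untreated controls. Octuplicate wells.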"}, "[2]": {"assay": "Chemical half-life in percholate at 37 degree was determined", "format": "ADME", "details": "perchlorate solution", "method_in_brief": "(§2)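 Sodium perchlorate (0.1 M) at 37 °C. Hydrolysis was followed to effective completion by titrating the released acid with 0.01 M NaOH under N2 on an automatic titrator held at pH 7.4. Each compound was run at least twice, and t1/2 is the mean of all determinations.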"}, "[3]": {"assay": "Kinetics of potential prodrugs as substrates for carboxypeptidase G2 was determined and reported as apparent second order constant", "format": "ADME", "method_in_brief": "(§3)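 CPG2 cleavage of the benzoylglutamate amide bond in 100 mM Tris/HCl pH 7.3 with 260 μM ZnCl2 at 37 °C in a thermostated spectrophotometer. Absorbance fall was read at the wavelength of maximal prodrug–parent difference, chosen from 240–400 nm scans. Substrate 0.1–100 μM, CPG2 (0.01–1.0 unit) held constant per run. Michaelis–Menten fit. Duplicates.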"}, "[4]": {"assay": "Kinetics of potential prodrugs as substrates for carboxypeptidase G2 was determined and reported as first order constant", "format": "ADME", "method_in_brief": "as §3"}, "[5]": {"assay": "Kinetics of potential prodrugs as substrates for carboxypeptidase G2 was determined and reported as Michaelis-Menten constant", "format": "ADME", "method_in_brief": "as §3"}, "LS174T [6]": {"system": "LS174T", "assay": "Compound was evaluated for its cytotoxicity with carboxypeptidase G2 in the colorectal cell line LS174T for 1 hour", "format": "functional, cell-based", "details": "Homo sapiens", "method_in_brief": "as §1"}, "[7]": {"assay": "Chemical half-life in percholate at 37 degree Centigrade", "format": "ADME", "details": "perchlorate solution", "method_in_brief": "as §2"}}, "data": [{"smiles": "CS(=O)(=O)OCCN(CCCl)c1ccc(C(=O)O)cc1", "values": [{"measurement": "IC50", "setting": "LS174T [1]", "result": 185, "unit": "µM"}, {"measurement": "half-life", "setting": "[2]", "result": 0.967, "unit": "h"}]}, {"smiles": "CS(=O)(=O)OCCN(CCOS(C)(=O)=O)c1ccc(C(=O)N[C@@H](CCC(=O)O)C(=O)O)cc1F", "values": [{"measurement": "k cat/Km", "setting": "[3]", "result": "3.3e+07", "unit": "M⁻¹ s⁻¹"}, {"measurement": "k cat", "setting": "[4]", "result": 565, "unit": "s⁻¹"}, {"measurement": "Km", "setting": "[5]", "result": 17, "unit": "µM"}, {"measurement": "half-life", "setting": "[2]", "result": 0.15, "unit": "h"}]}, {"smiles": "CS(=O)(=O)OCCN(CCCl)c1ccc(C(=O)O)cc1F", "values": [{"measurement": "IC50", "setting": "LS174T [1]", "result": 280, "unit": "µM"}, {"measurement": "half-life", "setting": "[2]", "result": 0.04, "unit": "h"}]}, {"smiles": "CS(=O)(=O)OCCN(CCCl)c1ccc(C(=O)N[C@@H](CCC(=O)O)C(=O)O)cc1F", "values": [{"measurement": "k cat/Km", "setting": "[3]", "result": "1.02e+08", "unit": "M⁻¹ s⁻¹"}, {"measurement": "k cat", "setting": "[4]", "result": 614, "unit": "s⁻¹"}, {"measurement": "Km", "setting": "[5]", "result": 6, "unit": "µM"}, {"measurement": "half-life", "setting": "[2]", "result": 2.03, "unit": "h"}]}, {"smiles": "CS(=O)(=O)OCCN(CCOS(C)(=O)=O)c1ccc(C(=O)O)cc1F", "values": [{"measurement": "IC50", "setting": "LS174T [1]", "result": 480, "unit": "µM"}, {"measurement": "half-life", "setting": "[2]", "result": 0.0317, "unit": "h"}]}, {"smiles": "CS(=O)(=O)OCCN(CCCl)c1ccc(C(=O)O)c(F)c1", "values": [{"measurement": "IC50", "setting": "LS174T [1]", "result": "> 800", "unit": "µM"}, {"measurement": "half-life", "setting": "[2]", "result": 3.2, "unit": "h"}]}, {"smiles": "O=C(O)CC[C@H](NC(=O)c1ccc(N(CCCl)CCCl)c(F)c1)C(=O)O", "values": [{"measurement": "IC50", "setting": "LS174T [6]", "result": 390, "unit": "µM"}, {"measurement": "k cat/Km", "setting": "[3]", "result": "1.03e+08", "unit": "M⁻¹ s⁻¹"}, {"measurement": "k cat", "setting": "[4]", "result": 1028, "unit": "s⁻¹"}, {"measurement": "Km", "setting": "[5]", "result": 10, "unit": "µM"}, {"measurement": "IC50", "setting": "LS174T [1]", "result": "> 800", "unit": "µM"}, {"measurement": "half-life", "setting": "[2]", "result": 2.45, "unit": "h"}]}, {"smiles": "CS(=O)(=O)OCCN(CCCl)c1ccc(C(=O)N[C@@H](CCC(=O)O)C(=O)O)cc1", "values": [{"measurement": "IC50", "setting": "LS174T [6]", "result": 200, "unit": "µM"}, {"measurement": "k cat/Km", "setting": "[3]", "result": "1.71e+08", "unit": "M⁻¹ s⁻¹"}, {"measurement": "k cat", "setting": "[4]", "result": 583, "unit": "s⁻¹"}, {"measurement": "Km", "setting": "[5]", "result": 3.4, "unit": "µM"}, {"measurement": "half-life", "setting": "[2]", "result": 16.4, "unit": "h"}]}, {"smiles": "CS(=O)(=O)OCCN(CCCl)c1ccc(C(=O)N[C@@H](CCC(=O)O)C(=O)O)c(F)c1", "values": [{"measurement": "k cat/Km", "setting": "[3]", "result": "1.9e+07", "unit": "M⁻¹ s⁻¹"}, {"measurement": "k cat", "setting": "[4]", "result": 213, "unit": "s⁻¹"}, {"measurement": "Km", "setting": "[5]", "result": 11, "unit": "µM"}]}, {"smiles": "CS(=O)(=O)OCCN(CCOS(C)(=O)=O)c1ccc(C(=O)N[C@@H](CCC(=O)O)C(=O)O)cc1", "values": [{"measurement": "half-life", "setting": "[7]", "result": 0.7, "unit": "h"}]}, {"smiles": "O=C(O)CC[C@H](NC(=O)c1ccc(N(CCCl)CCCl)cc1)C(=O)O", "values": [{"measurement": "half-life", "setting": "[2]", "result": 19.3, "unit": "h"}]}, {"smiles": "O=C(O)CC[C@H](NC(=O)c1ccc(N(CCCl)CCCl)cc1F)C(=O)O", "values": [{"measurement": "IC50", "setting": "LS174T [6]", "result": "> 800", "unit": "µM"}, {"measurement": "k cat/Km", "setting": "[3]", "result": "3.1e+07", "unit": "M⁻¹ s⁻¹"}, {"measurement": "k cat", "setting": "[4]", "result": 462, "unit": "s⁻¹"}, {"measurement": "Km", "setting": "[5]", "result": 15, "unit": "µM"}, {"measurement": "IC50", "setting": "LS174T [1]", "result": "> 800", "unit": "µM"}]}]}
